Assays:
[1] = biological target: High affinity cAMP-specific and IBMX-insensitive 3',5'-cyclic phosphodiesterase 8A (Homo sapiens, UniProt O60658); test: Inhibition of human recombinant PDE8A
Homo sapiens = organism: Homo sapiens; test: Selectivity ratio of IC50 for human recombinant PDE4A4 to IC50 for human recombinant PDE7A1
Procedure, shortened: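 Ratio of IC50 values for the two enzymes. PDE4A4 run at 500 nM [3H]-cAMP with a 10 µM rolipram background; PDE7A1 run at 20 nM [3H]-cAMP with a no-enzyme background. Both used full-length human enzymes from Sf21 cells, 30 min at 37 °C, pH 7.4 Tris/MgSO4, SPA read-out.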

[2] = Inhibition of bovine PDE6; parameters: species or system Bos taurus
[3] = biological target: cGMP-dependent 3',5'-cyclic phosphodiesterase (Homo sapiens, UniProt O00408); test: Inhibition of human recombinant PDE2A
[4] = biological target: Dual specificity calcium/calmodulin-dependent 3',5'-cyclic nucleotide phosphodiesterase 1B (Homo sapiens, UniProt Q01064); test: Inhibition of human recombinant PDE1B
[5] = biological target: High affinity 3',5'-cyclic-AMP phosphodiesterase 7A (Homo sapiens, UniProt Q13946); test: Inhibition of human recombinant PDE7A1 expressed in baculovirus infected insect Sf21 cells after 30 mins by scintillation proximity assay
Procedure, shortened: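 Full-length human recombinant PDE7A1 produced in baculovirus-infected Sf21 cells. SPA read-out with [3H]-cAMP at 20 nM in 80 mM Tris/10 mM MgSO4, pH 7.4. Reaction run 30 min at 37 °C before bead addition and scintillation counting. Background measured without enzyme. IC50 derived.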

[6] = biological target: cGMP-inhibited 3',5'-cyclic phosphodiesterase 3A (Homo sapiens, UniProt Q14432); test: Inhibition of human recombinant PDE3A
[7] = biological target: Dual 3',5'-cyclic-AMP and -GMP phosphodiesterase 11A (Homo sapiens, UniProt Q9HCR9); test: Inhibition of human recombinant PDE11A
[8] = biological target: cGMP-specific 3',5'-cyclic phosphodiesterase (Homo sapiens, UniProt O76074); test: Inhibition of human recombinant PDE5A
[9] = biological target: High affinity cGMP-specific 3',5'-cyclic phosphodiesterase 9A (Homo sapiens, UniProt O76083); test: Inhibition of human recombinant PDE9A
[10] = biological target: cAMP and cAMP-inhibited cGMP 3',5'-cyclic phosphodiesterase 10A (Homo sapiens, UniProt Q9Y233); test: Inhibition of human recombinant PDE10A
[11] = biological target: 3',5'-cyclic-AMP phosphodiesterase 4A (Homo sapiens, UniProt P27815); test: Inhibition of human recombinant PDE4A4 expressed in baculovirus infected insect Sf21 cells after 30 mins by scintillation proximity assay
Procedure, shortened: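 Full-length human recombinant enzyme expressed in baculovirus-infected Sf21 cells. Scintillation proximity assay with 500 nM [3H]-cAMP substrate in 80 mM Tris/10 mM MgSO4, pH 7.4. Incubated 30 min at 37 °C, then SPA beads added and plates counted. Background taken in presence of 10 µM rolipram. IC50 reported.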

Chain of 3',5'-cyclic-AMP phosphodiesterase 4A (P27815 whole entry): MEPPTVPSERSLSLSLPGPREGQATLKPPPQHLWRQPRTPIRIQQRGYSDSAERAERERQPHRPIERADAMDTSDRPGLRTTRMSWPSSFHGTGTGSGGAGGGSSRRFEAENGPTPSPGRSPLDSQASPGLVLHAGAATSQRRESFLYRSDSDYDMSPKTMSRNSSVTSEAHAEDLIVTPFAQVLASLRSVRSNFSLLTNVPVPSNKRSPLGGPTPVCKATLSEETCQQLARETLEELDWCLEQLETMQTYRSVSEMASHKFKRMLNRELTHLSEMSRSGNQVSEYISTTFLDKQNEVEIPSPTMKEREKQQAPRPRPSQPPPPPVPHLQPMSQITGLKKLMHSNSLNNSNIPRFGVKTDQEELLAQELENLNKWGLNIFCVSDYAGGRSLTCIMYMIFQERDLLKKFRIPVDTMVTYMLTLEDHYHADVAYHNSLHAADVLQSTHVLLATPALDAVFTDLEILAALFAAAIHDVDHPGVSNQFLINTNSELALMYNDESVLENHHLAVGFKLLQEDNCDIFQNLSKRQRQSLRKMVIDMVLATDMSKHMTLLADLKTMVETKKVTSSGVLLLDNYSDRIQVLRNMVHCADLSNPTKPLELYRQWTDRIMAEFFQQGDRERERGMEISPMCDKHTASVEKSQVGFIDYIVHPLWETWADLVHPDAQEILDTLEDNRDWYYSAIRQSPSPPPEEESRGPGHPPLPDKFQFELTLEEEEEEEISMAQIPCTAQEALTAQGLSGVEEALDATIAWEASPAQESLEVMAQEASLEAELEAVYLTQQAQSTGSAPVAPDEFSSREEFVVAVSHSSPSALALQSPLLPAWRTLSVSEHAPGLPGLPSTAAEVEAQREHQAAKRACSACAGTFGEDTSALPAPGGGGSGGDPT
Chain of High affinity 3',5'-cyclic-AMP phosphodiesterase 7A (Q13946 whole entry): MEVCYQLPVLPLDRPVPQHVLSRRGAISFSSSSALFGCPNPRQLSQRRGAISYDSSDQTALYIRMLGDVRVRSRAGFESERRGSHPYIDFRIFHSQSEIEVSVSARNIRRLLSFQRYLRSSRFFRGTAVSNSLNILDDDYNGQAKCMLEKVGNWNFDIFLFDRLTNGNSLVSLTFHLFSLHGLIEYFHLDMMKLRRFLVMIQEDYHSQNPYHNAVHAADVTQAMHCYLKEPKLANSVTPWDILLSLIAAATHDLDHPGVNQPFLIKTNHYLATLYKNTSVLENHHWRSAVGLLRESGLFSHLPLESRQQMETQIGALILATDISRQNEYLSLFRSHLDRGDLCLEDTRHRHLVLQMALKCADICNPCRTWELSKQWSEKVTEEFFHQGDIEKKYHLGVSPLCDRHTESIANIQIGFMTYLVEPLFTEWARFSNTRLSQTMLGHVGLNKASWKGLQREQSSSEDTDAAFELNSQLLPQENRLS
Chain of Dual specificity calcium/calmodulin-dependent 3',5'-cyclic nucleotide phosphodiesterase 1B (Q01064 whole entry): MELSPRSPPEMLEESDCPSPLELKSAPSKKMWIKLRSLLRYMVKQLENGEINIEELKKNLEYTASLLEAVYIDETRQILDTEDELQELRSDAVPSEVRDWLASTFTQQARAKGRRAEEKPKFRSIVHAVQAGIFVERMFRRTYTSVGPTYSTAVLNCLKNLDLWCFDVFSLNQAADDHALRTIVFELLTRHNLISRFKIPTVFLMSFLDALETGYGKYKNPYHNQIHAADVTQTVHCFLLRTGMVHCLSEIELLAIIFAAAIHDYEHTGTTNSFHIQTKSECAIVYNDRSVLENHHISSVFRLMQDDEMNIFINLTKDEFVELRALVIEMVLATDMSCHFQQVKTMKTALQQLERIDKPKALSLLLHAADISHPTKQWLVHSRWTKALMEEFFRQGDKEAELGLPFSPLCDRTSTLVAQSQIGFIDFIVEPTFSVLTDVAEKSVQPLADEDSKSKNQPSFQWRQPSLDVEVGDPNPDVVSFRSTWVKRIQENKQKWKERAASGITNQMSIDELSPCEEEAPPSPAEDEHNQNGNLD
Chain of High affinity cAMP-specific and IBMX-insensitive 3',5'-cyclic phosphodiesterase 8A (O60658 whole entry): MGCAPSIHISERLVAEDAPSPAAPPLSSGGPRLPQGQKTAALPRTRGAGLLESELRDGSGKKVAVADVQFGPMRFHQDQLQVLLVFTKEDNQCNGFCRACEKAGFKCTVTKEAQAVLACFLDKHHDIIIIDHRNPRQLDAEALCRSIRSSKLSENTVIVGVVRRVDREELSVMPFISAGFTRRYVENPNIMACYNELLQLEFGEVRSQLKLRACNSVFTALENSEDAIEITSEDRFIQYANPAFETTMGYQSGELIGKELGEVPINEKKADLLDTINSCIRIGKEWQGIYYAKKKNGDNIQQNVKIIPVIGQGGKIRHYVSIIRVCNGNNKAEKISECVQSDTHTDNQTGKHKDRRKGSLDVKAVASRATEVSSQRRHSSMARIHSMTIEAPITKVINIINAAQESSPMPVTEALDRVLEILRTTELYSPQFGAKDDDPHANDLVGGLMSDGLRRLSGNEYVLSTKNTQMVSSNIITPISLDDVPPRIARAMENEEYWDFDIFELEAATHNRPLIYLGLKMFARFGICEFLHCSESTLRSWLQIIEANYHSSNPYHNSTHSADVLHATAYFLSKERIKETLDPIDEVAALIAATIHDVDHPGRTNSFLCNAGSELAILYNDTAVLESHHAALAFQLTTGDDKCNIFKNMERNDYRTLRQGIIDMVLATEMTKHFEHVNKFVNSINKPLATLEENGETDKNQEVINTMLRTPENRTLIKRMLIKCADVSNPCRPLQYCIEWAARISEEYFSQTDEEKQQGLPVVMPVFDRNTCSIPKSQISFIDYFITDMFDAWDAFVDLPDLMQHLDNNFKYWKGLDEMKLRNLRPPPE
Chain of High affinity cGMP-specific 3',5'-cyclic phosphodiesterase 9A (O76083 whole entry): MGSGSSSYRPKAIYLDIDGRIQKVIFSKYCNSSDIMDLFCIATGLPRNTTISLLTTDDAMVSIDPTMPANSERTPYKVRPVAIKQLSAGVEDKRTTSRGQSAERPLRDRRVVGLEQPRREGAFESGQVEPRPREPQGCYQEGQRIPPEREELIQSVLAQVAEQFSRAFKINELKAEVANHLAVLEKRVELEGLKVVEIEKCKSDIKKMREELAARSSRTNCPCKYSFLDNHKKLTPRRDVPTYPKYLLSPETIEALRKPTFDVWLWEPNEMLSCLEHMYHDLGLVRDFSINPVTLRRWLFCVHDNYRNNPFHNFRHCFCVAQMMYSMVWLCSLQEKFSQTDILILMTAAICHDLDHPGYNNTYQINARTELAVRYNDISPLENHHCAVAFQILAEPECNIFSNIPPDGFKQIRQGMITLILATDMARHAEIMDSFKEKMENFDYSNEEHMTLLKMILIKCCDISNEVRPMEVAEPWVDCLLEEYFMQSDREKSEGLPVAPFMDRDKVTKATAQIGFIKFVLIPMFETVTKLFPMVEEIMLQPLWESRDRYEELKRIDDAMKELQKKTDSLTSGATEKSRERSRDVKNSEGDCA
Chain of cGMP-inhibited 3',5'-cyclic phosphodiesterase 3A (Q14432 whole entry): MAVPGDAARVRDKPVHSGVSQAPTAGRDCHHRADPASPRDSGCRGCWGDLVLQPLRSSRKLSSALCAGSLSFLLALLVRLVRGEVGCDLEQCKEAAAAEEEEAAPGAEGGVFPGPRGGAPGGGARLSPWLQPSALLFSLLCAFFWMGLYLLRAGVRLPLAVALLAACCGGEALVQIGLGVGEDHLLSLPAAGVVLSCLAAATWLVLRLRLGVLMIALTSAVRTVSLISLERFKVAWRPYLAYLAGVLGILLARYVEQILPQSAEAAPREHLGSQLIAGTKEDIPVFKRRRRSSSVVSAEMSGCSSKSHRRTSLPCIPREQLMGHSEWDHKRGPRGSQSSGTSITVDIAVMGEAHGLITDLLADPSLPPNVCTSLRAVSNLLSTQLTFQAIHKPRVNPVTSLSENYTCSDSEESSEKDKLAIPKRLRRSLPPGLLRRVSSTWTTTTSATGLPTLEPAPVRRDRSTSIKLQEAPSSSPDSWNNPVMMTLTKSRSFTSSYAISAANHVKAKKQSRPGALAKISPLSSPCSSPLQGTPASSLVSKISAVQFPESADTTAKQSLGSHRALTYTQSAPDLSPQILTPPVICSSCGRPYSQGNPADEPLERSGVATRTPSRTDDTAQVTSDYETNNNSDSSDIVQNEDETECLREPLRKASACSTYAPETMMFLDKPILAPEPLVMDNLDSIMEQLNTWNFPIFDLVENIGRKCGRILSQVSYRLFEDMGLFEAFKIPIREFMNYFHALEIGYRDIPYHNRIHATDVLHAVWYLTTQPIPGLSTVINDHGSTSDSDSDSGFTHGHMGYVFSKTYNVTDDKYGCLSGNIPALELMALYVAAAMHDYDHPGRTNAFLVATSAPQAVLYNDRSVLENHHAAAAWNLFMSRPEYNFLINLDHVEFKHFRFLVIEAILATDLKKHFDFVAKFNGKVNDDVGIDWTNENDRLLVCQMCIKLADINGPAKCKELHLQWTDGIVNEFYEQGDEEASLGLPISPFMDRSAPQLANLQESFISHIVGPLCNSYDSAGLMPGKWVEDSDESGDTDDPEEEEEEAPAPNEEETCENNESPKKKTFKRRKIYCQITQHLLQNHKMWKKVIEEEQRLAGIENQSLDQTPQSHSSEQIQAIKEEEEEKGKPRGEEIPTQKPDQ

Structure (SMILES)	IC50 [5]	IC50 [11]	further results
O=C(Nc1ccc(N2CCOCC2)cc1)c1cn(Cc2c(F)cccc2Cl)c2ccc(=O)[nH]c2c1=O	13 nM	> 1000 nM	IC50 [1]: > 1000 nM; Ratio IC50 (Homo sapiens): > 77; IC50 [2]: > 1000 nM; IC50 [3]: > 1000 nM; IC50 [4]: > 1000 nM; IC50 [6]: > 1000 nM; IC50 [7]: > 1000 nM; IC50 [8]: > 1000 nM; IC50 [9]: > 1000 nM; IC50 [10]: > 1000 nM
CN(C)c1ccc(NC(=O)c2cn(Cc3c(F)cccc3Cl)c3ccc(=O)[nH]c3c2=O)cc1	39 nM	402 nM	Ratio IC50 (Homo sapiens): 6
CCN(CC)c1ccc(NC(=O)c2cn(Cc3c(F)cccc3Cl)c3ccc(=O)[nH]c3c2=O)cc1	60 nM	> 5000 nM	IC50 [1]: > 5000 nM; Ratio IC50 (Homo sapiens): > 83; IC50 [2]: > 5000 nM; IC50 [3]: > 5000 nM; IC50 [4]: > 5000 nM; IC50 [6]: > 5000 nM; IC50 [7]: > 5000 nM; IC50 [8]: > 5000 nM; IC50 [9]: > 5000 nM; IC50 [10]: > 5000 nM
CS(=O)(=O)c1cccc(NC(=O)c2cn(Cc3c(F)cccc3Cl)c3ccc(=O)[nH]c3c2=O)c1	59 nM	1420 nM	Ratio IC50 (Homo sapiens): 24
NS(=O)(=O)c1ccc(NC(=O)c2cn(Cc3c(F)cccc3Cl)c3ccc(=O)[nH]c3c2=O)cc1	20 nM	385 nM	Ratio IC50 (Homo sapiens): 19
NC(=O)c1cccc(NC(=O)c2cn(Cc3c(F)cccc3Cl)c3ccc(=O)[nH]c3c2=O)c1	44 nM	580 nM	Ratio IC50 (Homo sapiens): 6
NS(=O)(=O)c1ccc(NC(=O)c2cn(Cc3c(F)cccc3F)c3ccc(=O)[nH]c3c2=O)cc1	34 nM	458 nM	
O=C(Nc1ccc(N2CCOCC2)cc1)c1cn(Cc2c(F)c(F)cc(F)c2F)c2ccc(=O)[nH]c2c1=O	317 nM	3560 nM	
O=C(Nc1ccc(N2CCOCC2)cc1)c1cn(Cc2c(F)cccc2F)c2cccnc2c1=O	823 nM	379 nM	
N#Cc1cccc(NC(=O)c2cn(Cc3c(F)cccc3F)c3ccc(=O)[nH]c3c2=O)c1	1070 nM	> 1000 nM	
CC(=O)c1ccc(NC(=O)c2cn(Cc3c(F)cccc3Cl)c3ccc(=O)[nH]c3c2=O)cc1	18 nM	161 nM	Ratio IC50 (Homo sapiens): 6
CC(=O)Nc1ccc(NC(=O)c2cn(Cc3c(F)cccc3F)c3ccc(=O)[nH]c3c2=O)cc1	24 nM	362 nM	
COc1cc(NC(=O)c2cn(Cc3ccc(F)cc3Cl)c3ccc(=O)[nH]c3c2=O)cc(OC)c1OC	192 nM	> 1000 nM	
O=C(Nc1ccc(N2CCOCC2)cc1)c1cn(Cc2ccc(F)cc2)c2ccc(=O)[nH]c2c1=O	2380 nM	> 5000 nM	
O=C(NCc1ccncc1)c1ccc(NC(=O)c2cn(Cc3c(F)cccc3F)c3ccc(=O)[nH]c3c2=O)cc1	20 nM	430 nM	
O=C(Nc1ccc(N2CCOCC2)cc1)c1cn(Cc2ccc(OC(F)(F)F)cc2)c2ccc(=O)[nH]c2c1=O	> 1000 nM	> 1000 nM	
O=C(Nc1ccc(N2CCOCC2)cc1)c1cn(Cc2c(Cl)cccc2Cl)c2ccc(=O)[nH]c2c1=O	165 nM	> 1000 nM	

Structure (SMILES)	IC50 [5]	IC50 [11]	further results
CS(=O)(=O)c1ccc(NC(=O)c2cn(Cc3c(F)cccc3Cl)c3ccc(=O)[nH]c3c2=O)cc1	12 nM	73 nM	Ratio IC50 (Homo sapiens): 6
O=C(Nc1ccc(N2CCOCC2)cc1)c1cn(Cc2ccccc2C(F)(F)F)c2ccc(=O)[nH]c2c1=O	> 1000 nM	> 1000 nM	
O=C(Nc1ccc(F)cc1)c1cn(Cc2c(F)cccc2F)c2ccc(=O)[nH]c2c1=O	179 nM	> 1000 nM	
O=C(Nc1ccc(O)cc1)c1cn(Cc2c(F)cccc2F)c2ccc(=O)[nH]c2c1=O	105 nM	> 1000 nM	
COc1cc(NC(=O)c2cn(Cc3c(F)cccc3Cl)c3ccc(=O)[nH]c3c2=O)cc(OC)c1OC	33 nM	> 1000 nM	
CNC(=O)c1ccc(NC(=O)c2cn(Cc3c(F)cccc3Cl)c3ccc(=O)[nH]c3c2=O)cc1	18 nM	156 nM	
COc1cc(NC(=O)c2cn(Cc3ccccc3)c3ccc(=O)[nH]c3c2=O)cc(OC)c1OC	686 nM	> 1000 nM	
O=C(O)c1ccc(NC(=O)c2cn(Cc3c(F)cccc3F)c3ccc(=O)[nH]c3c2=O)cc1	200 nM	1520 nM	
O=C(Nc1ccc(N2CCCCC2)cc1)c1cn(Cc2c(F)cccc2F)c2ccc(=O)[nH]c2c1=O	124 nM	> 1000 nM	
COc1cc(NC(=O)c2cn(Cc3ccccc3Br)c3ccc(=O)[nH]c3c2=O)cc(OC)c1OC	> 1000 nM	> 1000 nM	
CC(=O)Nc1ccc(NC(=O)c2cn(Cc3c(F)cccc3Cl)c3ccc(=O)[nH]c3c2=O)cc1	17 nM	362 nM	Ratio IC50 (Homo sapiens): 6
Nc1ccc(NC(=O)c2cn(Cc3c(F)cccc3F)c3ccc(=O)[nH]c3c2=O)cc1	104 nM	477 nM	
O=C(O)Cc1ccc(NC(=O)c2cn(Cc3c(F)cccc3F)c3ccc(=O)[nH]c3c2=O)cc1	176 nM	> 1000 nM	
O=C(Nc1ccccc1)c1cn(Cc2c(F)cccc2F)c2ccc(=O)[nH]c2c1=O	94 nM	1330 nM	
COc1cc(NC(=O)c2cn(Cc3c(Cl)cccc3Cl)c3ccc(=O)[nH]c3c2=O)cc(OC)c1OC	88 nM	979 nM	
NC(=O)c1ccc(NC(=O)c2cn(Cc3c(F)cccc3Cl)c3ccc(=O)[nH]c3c2=O)cc1	10 nM	90 nM	Ratio IC50 (Homo sapiens): 6
CN(C)c1ccc(NC(=O)c2cn(Cc3c(F)cccc3F)c3ccc(=O)[nH]c3c2=O)cc1	66 nM	471 nM	

From ChEMBL document CHEMBL1909601, “Synthesis and structure-activity relationship studies of dihydronaphthyridinediones as a novel structural class of potent and selective PDE7 inhibitors” (Bioorg Med Chem Lett, 2011)
